Assay [1] deals with T1, Serotonin (5-HT) receptor (Rattus norvegicus) (UniProt P35563+P35365+P32305+P31388+Q9JJ16+P28564+P30994+Q62758+P08909+P14842+P30940+P35364+P19327+P28565). The assay can be described thus: Subcutaneous dose giving half-maximal decrease of 5-HTP formation in the rat brain (striatum). The assay is classed as functional, tissue-based. In a few lines: (§1)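 Male Sprague-Dawley rats (200–350 g) were reserpinized. Reserpine was dissolved in glacial acetic acid and made up with 5.5% glucose. Test drug was given sc in saline, at neutral pH, 5 or 10 mL/kg. Brain-part 5-HTP formation was measured spectrofluorometrically. ED50 (half-maximal decrease) came from 4–6 dose levels, n = 3-5.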

Assay [2] addresses T2, Dopamine receptor (Rattus norvegicus) (UniProt P25115+P19020+P30729+P18901+P61169). The assay can be described thus: Subcutaneous dose giving half-maximal decrease of Dopa formation in the rat brain (limbic). Format: functional, tissue-based.
In assay [3] the target is T1, Serotonin (5-HT) receptor (Rattus norvegicus). The assay can be described thus: Subcutaneous dose giving half-maximal decrease of 5-HTP formation in the rat brain (limbic). Format: functional, tissue-based. The method, boiled down:
as §1

Assay [4] concerns the target T2, Dopamine receptor (Rattus norvegicus). The assay can be described thus: Subcutaneous dose giving half-maximal decrease of Dopa formation in the rat brain (striatum). Format: functional, tissue-based.
Assay [5] has as its target T1, Serotonin (5-HT) receptor (Rattus norvegicus). The assay is described as follows: Subcutaneous dose giving half-maximal decrease of 5-HTP formation in the rat brain hemispheres (cortex). Format: functional, tissue-based. In a few lines:
as §1

For assay [6], the system named is Rattus norvegicus. The assay can be described thus: Compound was tested for subcutaneous dose giving half-maximal decrease of 5-HTP formation in the rat brain hemispheres (cortex); Inactive. Format: functional, organism-based. The method, boiled down:
as §1

The subject of assay [7] is Rattus norvegicus. The assay can be described thus: Compound was tested for subcutaneous dose giving half-maximal decrease of 5-HTP formation in the rat brain (striatum); Inactive. Format: functional, organism-based. In a few lines:
as §1

For assay [8], the system named is Rattus norvegicus. The assay can be described thus: Compound was tested for subcutaneous dose giving half-maximal decrease of 5-HTP formation in the rat brain (limbic); Inactive. Format: functional, organism-based. The method, boiled down:
as §1

Assay [9] has as its system Rattus norvegicus. The assay can be described thus: Compound was tested for subcutaneous dose giving half-maximal decrease of Dopa formation in the rat brain (striatum). The settings on record: sc. Format: functional.
The subject of assay [10] is Rattus norvegicus. The assay can be described thus: Compound was tested for subcutaneous dose giving half-maximal decrease of Dopa formation in the rat brain (limbic). The assay is classed as functional. To be noted: sc.

The source made the active and inactive calls. No cut-off for these calls is given here.

Consider `CCCCNC1CCc2cccc(O)c2C1` (stereo not given), for which the ED50 (commonly the dose that gives a 50% effect, or the effect in half of the subjects) stood at 4.5 µmol/kg in [1], 4.3 µmol/kg in [3] and 6.3 µmol/kg in [5]. Also, the ED50 entry in [2] and in assay [4] was “inactive” each time.

For the molecule `CNC1CCc2cccc(O)c2C1` (stereo not given), the ED50 in [1] came out at 1.6 µmol/kg; in [3], 1.5 µmol/kg; in assay [5], 1.8 µmol/kg. Moreover, the ED50 entry in assay [2] and in assay [4] was “inactive” each time.

For `CCCN(CCC)C1CCc2c(OC)ccc(OC)c2C1` (stereo not given), the ED50 result in the assay with Rattus norvegicus [6], in the assay with Rattus norvegicus [7] and in the assay on Rattus norvegicus [8] was “inactive” throughout. The ED50 with Rattus norvegicus [9] turned out to be 1.24 µmol/kg; in the assay on Rattus norvegicus [10], 0.905 µmol/kg.

As for `CCCN(Cc1ccccc1)C1CCc2cccc(O)c2C1` (stereo not given), the results for the ED50 in assay [1], in assay [3] and in assay [5] were 2.9 µmol/kg, 2.7 µmol/kg and 2.3 µmol/kg, respectively. Also, the ED50 entry in [2] and in assay [4] was “inactive” throughout.

Take `CCCN(CCC)C1CCc2cccc(OC)c2C1` (stereo not given): the ED50 was 0.29 µmol/kg in assay [1], 0.34 µmol/kg in assay [3] and 0.23 µmol/kg in assay [5]. The ED50 result in [2] and in assay [4] was “inactive” each time.

With `CCCN(CCC)[C@H]1CCc2cccc(O)c2C1`, the ED50 in assay [1] stood at 0.065 µmol/kg; in assay [3], 0.061 µmol/kg; in assay [5], 0.077 µmol/kg. In addition, the ED50 result in assay [2] and in assay [4] was “inactive” in each case.

As for `CC(C)NC1CCc2cccc(O)c2C1` (stereo not given), the ED50 in assay [1] was 2.9 µmol/kg; in assay [3] it was 2.6 µmol/kg; in [5] it was 4.1 µmol/kg. Moreover, the ED50 result in assay [2] and in assay [4] was “inactive” each time.

For `CN(C)C1CCc2cccc(O)c2C1` (stereo not given), the ED50 in assay [1] was determined as 0.43 µmol/kg; in [3] it was 0.38 µmol/kg; in assay [5], 0.36 µmol/kg. Further, the ED50 entry in assay [2] and in [4] was “inactive” throughout.

In the case of `CCCCN(CCCC)C1CCc2cccc(O)c2C1` (stereo not given), the ED50 in assay [1] was determined as 6.6 µmol/kg; in [3], 5 µmol/kg; in assay [5], 5.7 µmol/kg. The ED50 entry in assay [2] and in assay [4] was “inactive” in each case.

For the molecule `CCCCCCCCNC1CCc2cccc(O)c2C1` (stereo not given), the ED50 entry (in assay [2]; with Rattus norvegicus [6]; in the assay on Rattus norvegicus [7]; in the assay on Rattus norvegicus [8]; in assay [4]) was “inactive” each time.

Turning to `CCCN(CCC)C1CCc2cccc(O)c2C1` (racemic), the figures for the ED50 in assay [1], in [3] and in assay [5] were 0.052 µmol/kg, 0.052 µmol/kg and 0.063 µmol/kg, respectively. Further, the ED50 result in assay [2] and in assay [4] was “inactive” in each case.

On to `CCCNC1CCc2cccc(O)c2C1` (stereo not given), for which the ED50 in [1] amounted to 0.15 µmol/kg; in [3], 0.14 µmol/kg; in assay [5], 0.18 µmol/kg. Moreover, the ED50 entry in [2] and in assay [4] was “inactive” each time.

Regarding `CCCN(CCC)[C@@H]1CCc2cccc(O)c2C1`, the ED50 in assay [1] amounted to 0.047 µmol/kg; in assay [3], 0.036 µmol/kg; in assay [5], 0.05 µmol/kg. The ED50 entry in [2] and in assay [4] was “inactive” each time.

On to `CCN(CC)C1CCc2cccc(O)c2C1` (stereo not given), for which the values for the ED50 in assay [1], in assay [3] and in assay [5] were 0.068 µmol/kg, 0.054 µmol/kg and 0.07 µmol/kg, respectively. Moreover, the ED50 entry in assay [2] and in assay [4] was “inactive” throughout.

Regarding `Oc1cccc2c1CC(N1CCCCC1)CC2` (stereo not given), the results for the ED50 in [1], in assay [3] and in assay [5] were 1.1 µmol/kg, 1.6 µmol/kg and 1.4 µmol/kg, respectively. Besides, the ED50 result in assay [2] and in assay [4] was “inactive” throughout.

As to `CCNC1CCc2cccc(O)c2C1` (stereo not given), the ED50 in assay [1] stood at 0.2 µmol/kg; in assay [3], 0.27 µmol/kg; in assay [5], 0.22 µmol/kg. For the same molecule, the ED50 entry in assay [2] and in assay [4] was “inactive” in each case.

Take `CCCCN(CCC)C1CCc2cccc(O)c2C1` (stereo not given): the ED50 in assay [1] amounted to 0.26 µmol/kg; in assay [3], 0.27 µmol/kg; in assay [5], 0.34 µmol/kg. The ED50 result in assay [2] and in assay [4] was “inactive” in each case.

Take `CCCN(CC)C1CCc2cccc(O)c2C1` (stereo not given): the ED50 in [1] amounted to 0.059 µmol/kg; in [3], 0.057 µmol/kg; in [5], 0.066 µmol/kg. In addition, the ED50 result in assay [2] and in [4] was “inactive” in each case.

In the case of `CCN(CC)C(=O)[C@@H]1C=C2c3cccc4[nH]cc(c34)C[C@H]2N(C)C1` [LYSERGIDE], the ED50 was 0.035 µmol/kg in [1]; 0.036 µmol/kg in [3]; 0.395 µmol/kg with Rattus norvegicus [9]; 0.036 µmol/kg in [5]; 0.39 µmol/kg in the assay with Rattus norvegicus [10].

Regarding `CCCN(CCC)C1CCc2c(O)ccc(O)c2C1` (stereo not given), the ED50 result in the assay with Rattus norvegicus [6], with Rattus norvegicus [7] and with Rattus norvegicus [8] was “inactive” each time. The ED50 in the assay on Rattus norvegicus [9] was 5.4 µmol/kg; with Rattus norvegicus [10] it was 5.2 µmol/kg.

The record behind these values is ChEMBL document CHEMBL1122750, “8-Hydroxy-2-(alkylamino)tetralins and related compounds as central 5-hydroxytryptamine receptor agonists” (1984).
